# According to ChEMBL document CHEMBL1138050, “Furan-2-ylmethylene thiazolidinediones as novel, potent, and selective inhibitors of phosphoinositide 3-kinase gamma” (J Med Chem, 2006):
# How the values were obtained:
# [1] = target: Fibroblast growth factor receptor 3 (Homo sapiens) (UniProt P22607); experiment: Residual activity at human FGFR3 at 10 uM in presence of 10 uM ATP relative to control
# Procedure, shortened: (§1)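 Panel of Ser/Thr and Tyr protein kinases, each tested with 10 µM compound in the presence of 10 µM ATP; activity expressed relative to control.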
# [2] = target: cAMP-dependent protein kinase (PKA) (Homo sapiens) (UniProt P22694+P17612+P22612); experiment: Residual activity at human PKA at 10 uM in presence of 10 uM ATP relative to control; assay type: protein assay
# Procedure, shortened: (§2)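 Single-concentration counter-screen across a panel of 80 Ser/Thr and Tyr protein kinases. Compound was tested at 10 µM with ATP at 10 µM. Activity remaining in each kinase is expressed relative to control.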
# [3] = target: Serine/threonine-protein kinase Chk1 (Homo sapiens) (UniProt O14757); experiment: Residual activity at human Chk1 at 10 uM in presence of 10 uM ATP relative to control; procedure, shortened: as §1
# [4] = target: Serine/threonine-protein kinase PAK 2 (Homo sapiens) (UniProt Q13177); experiment: Residual activity at human PAK2 at 10 uM in presence of 10 uM ATP relative to control; procedure, shortened: as §2
# [5] = target: Dual specificity mitogen-activated protein kinase kinase 6 (Homo sapiens) (UniProt P52564); experiment: Residual activity at human MKK6 at 10 uM in presence of 10 uM ATP relative to control; procedure, shortened: as §2
# Dual specificity mitogen-activated protein kinase kinase 6 (Homo sapiens), sequence (P52564 whole entry): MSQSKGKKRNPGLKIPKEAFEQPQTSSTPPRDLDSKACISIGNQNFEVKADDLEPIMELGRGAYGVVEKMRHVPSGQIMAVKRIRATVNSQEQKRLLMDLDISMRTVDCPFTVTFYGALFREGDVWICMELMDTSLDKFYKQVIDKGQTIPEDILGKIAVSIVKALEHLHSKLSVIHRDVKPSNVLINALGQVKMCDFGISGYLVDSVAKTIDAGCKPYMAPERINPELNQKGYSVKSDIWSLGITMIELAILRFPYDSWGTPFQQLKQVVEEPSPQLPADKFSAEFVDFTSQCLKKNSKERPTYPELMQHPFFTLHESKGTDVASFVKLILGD
# [6] = target: Tyrosine-protein kinase ABL1 (Homo sapiens) (UniProt P00519); experiment: Residual activity at human Abl at 10 uM in presence of 10 uM ATP relative to control; procedure, shortened: as §1
# Tyrosine-protein kinase ABL1 (Homo sapiens), sequence (P00519 whole entry): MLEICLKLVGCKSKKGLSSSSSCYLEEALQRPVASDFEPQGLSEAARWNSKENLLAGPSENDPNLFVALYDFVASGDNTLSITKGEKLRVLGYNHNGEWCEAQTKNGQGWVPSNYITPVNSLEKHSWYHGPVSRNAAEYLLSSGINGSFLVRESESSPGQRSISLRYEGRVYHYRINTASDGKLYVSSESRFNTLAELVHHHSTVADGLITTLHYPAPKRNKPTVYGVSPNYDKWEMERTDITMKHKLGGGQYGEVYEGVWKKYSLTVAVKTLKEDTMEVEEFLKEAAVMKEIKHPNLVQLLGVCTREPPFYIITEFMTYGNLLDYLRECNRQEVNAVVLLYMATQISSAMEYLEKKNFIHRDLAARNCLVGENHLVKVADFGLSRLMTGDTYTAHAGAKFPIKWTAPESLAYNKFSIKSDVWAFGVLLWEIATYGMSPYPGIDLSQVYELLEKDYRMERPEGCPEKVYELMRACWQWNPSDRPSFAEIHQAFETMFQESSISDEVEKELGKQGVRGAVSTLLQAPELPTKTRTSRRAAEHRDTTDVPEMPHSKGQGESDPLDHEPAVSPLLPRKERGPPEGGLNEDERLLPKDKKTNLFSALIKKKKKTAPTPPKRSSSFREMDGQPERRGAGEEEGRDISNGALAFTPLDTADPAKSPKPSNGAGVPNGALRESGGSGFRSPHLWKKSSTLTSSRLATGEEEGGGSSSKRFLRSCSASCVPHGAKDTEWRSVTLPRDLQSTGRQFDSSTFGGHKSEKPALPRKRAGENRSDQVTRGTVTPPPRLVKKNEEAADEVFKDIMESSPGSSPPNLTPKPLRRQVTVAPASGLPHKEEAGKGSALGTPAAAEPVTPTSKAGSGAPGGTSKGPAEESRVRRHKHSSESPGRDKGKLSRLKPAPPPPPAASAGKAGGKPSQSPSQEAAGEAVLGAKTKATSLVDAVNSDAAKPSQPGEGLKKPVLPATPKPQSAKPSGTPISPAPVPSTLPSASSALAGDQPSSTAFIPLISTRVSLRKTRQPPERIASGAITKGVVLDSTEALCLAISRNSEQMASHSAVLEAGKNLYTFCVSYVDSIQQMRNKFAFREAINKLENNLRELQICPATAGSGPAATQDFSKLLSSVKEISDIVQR
# [7] = target: Cyclin-dependent kinase 7/ cyclin H (Homo sapiens) (UniProt P51946+P50613); experiment: Residual activity at human CDK7/CyclinH/MAT1 at 10 uM in presence of 10 uM ATP relative to control; assay type: protein-complex assay; procedure, shortened: as §1
# [8] = target: Ribosomal protein S6 kinase alpha-5 (Homo sapiens) (UniProt O75582); experiment: Residual activity at human MSK1 at 10 uM in presence of 10 uM ATP relative to control; procedure, shortened: as §2
# Ribosomal protein S6 kinase alpha-5 (Homo sapiens), sequence (O75582 whole entry, looked up): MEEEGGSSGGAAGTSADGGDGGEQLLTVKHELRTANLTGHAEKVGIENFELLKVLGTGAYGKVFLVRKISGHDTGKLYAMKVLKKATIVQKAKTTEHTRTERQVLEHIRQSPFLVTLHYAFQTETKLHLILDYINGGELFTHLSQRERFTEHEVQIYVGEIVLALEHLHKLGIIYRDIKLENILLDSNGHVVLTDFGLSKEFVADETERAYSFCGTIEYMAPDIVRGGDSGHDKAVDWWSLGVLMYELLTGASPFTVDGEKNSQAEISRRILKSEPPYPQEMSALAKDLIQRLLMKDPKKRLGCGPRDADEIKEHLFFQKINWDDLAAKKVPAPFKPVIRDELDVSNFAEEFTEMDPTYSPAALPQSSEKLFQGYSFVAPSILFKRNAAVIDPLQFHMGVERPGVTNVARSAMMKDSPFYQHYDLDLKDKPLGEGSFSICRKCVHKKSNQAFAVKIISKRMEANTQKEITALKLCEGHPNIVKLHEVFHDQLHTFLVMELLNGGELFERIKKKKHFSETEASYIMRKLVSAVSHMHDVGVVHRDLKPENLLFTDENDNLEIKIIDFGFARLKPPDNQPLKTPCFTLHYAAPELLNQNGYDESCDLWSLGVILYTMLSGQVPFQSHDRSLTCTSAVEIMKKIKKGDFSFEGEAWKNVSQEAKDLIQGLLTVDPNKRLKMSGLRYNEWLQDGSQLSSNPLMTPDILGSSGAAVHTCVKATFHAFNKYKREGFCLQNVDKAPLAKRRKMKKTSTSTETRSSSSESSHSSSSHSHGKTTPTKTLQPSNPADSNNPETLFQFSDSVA
# [9] = target: Tyrosine-protein kinase CSK (Homo sapiens) (UniProt P41240); experiment: Residual activity at human CSK at 10 uM in presence of 10 uM ATP relative to control; procedure, shortened: as §1
# Tyrosine-protein kinase CSK (Homo sapiens), sequence (P41240 2-450 limits assumed): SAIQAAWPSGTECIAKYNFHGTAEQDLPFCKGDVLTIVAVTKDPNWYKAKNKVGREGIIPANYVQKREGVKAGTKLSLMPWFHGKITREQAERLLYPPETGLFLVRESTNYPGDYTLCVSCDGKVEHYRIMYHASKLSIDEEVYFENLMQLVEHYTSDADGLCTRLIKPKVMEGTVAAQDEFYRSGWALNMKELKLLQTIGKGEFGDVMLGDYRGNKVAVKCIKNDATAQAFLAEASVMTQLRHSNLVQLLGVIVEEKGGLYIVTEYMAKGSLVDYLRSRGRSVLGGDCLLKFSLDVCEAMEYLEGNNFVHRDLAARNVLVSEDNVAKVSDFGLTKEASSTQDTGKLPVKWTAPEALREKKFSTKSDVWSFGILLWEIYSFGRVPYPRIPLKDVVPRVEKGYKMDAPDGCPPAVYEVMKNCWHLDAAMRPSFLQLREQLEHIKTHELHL
# [10] = target: CDK6/cyclin D3 (Homo sapiens) (UniProt P30281+Q00534); experiment: Residual activity at human CDK6/CyclinD3 at 10 uM in presence of 10 uM ATP relative to control; assay type: protein-complex assay; procedure, shortened: as §1
# [11] = target: Aurora kinase A (Homo sapiens) (UniProt O14965); experiment: Residual activity at human Aurora A at 10 uM in presence of 10 uM ATP relative to control; procedure, shortened: as §1
# [12] = target: Mitogen-activated protein kinase 10 (Homo sapiens) (UniProt P53779); experiment: Residual activity at human JNK3 at 10 uM in presence of 10 uM ATP relative to control; procedure, shortened: as §2
# [13] = target: Proto-oncogene tyrosine-protein kinase Src (Homo sapiens) (UniProt P12931); experiment: Residual activity at human cSRC at 10 uM in presence of 10 uM ATP relative to control; procedure, shortened: as §2
# Proto-oncogene tyrosine-protein kinase Src (Homo sapiens), sequence (P12931 2-536 limits assumed): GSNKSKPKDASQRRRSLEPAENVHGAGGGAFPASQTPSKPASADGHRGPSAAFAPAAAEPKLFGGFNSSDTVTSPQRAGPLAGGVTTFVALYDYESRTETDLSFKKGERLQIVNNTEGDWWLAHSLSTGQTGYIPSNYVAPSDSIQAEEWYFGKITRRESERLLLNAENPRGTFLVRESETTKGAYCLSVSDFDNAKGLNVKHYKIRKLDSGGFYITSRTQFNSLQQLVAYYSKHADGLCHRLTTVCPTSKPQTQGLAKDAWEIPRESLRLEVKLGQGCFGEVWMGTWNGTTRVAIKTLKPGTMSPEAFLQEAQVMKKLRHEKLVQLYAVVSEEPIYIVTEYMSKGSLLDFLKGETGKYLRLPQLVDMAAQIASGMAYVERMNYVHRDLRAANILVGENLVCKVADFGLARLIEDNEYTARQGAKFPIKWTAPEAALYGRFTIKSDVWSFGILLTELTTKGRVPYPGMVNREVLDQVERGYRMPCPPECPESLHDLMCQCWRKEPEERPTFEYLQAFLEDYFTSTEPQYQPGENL
# [14] = target: Serine/threonine-protein kinase D1 (Homo sapiens) (UniProt Q15139); experiment: Residual activity at human PKCmu at 10 uM in presence of 10 uM ATP relative to control; procedure, shortened: as §2
# [15] = target: Receptor-type tyrosine-protein kinase FLT3 (Homo sapiens) (UniProt P36888); experiment: Residual activity at human Flt3 at 10 uM in presence of 10 uM ATP relative to control; procedure, shortened: as §1
# [16] = target: Platelet-derived growth factor receptor beta (Homo sapiens) (UniProt P09619); experiment: Residual activity at human PDGFRbeta at 10 uM in presence of 10 uM ATP relative to control; procedure, shortened: as §2
# [17] = target: Mitogen-activated protein kinase 9 (Homo sapiens) (UniProt P45984); experiment: Residual activity at human JNK2-alpha-2 at 10 uM in presence of 10 uM ATP relative to control; procedure, shortened: as §2
# Mitogen-activated protein kinase 9 (Homo sapiens), sequence (P45984 whole entry, looked up): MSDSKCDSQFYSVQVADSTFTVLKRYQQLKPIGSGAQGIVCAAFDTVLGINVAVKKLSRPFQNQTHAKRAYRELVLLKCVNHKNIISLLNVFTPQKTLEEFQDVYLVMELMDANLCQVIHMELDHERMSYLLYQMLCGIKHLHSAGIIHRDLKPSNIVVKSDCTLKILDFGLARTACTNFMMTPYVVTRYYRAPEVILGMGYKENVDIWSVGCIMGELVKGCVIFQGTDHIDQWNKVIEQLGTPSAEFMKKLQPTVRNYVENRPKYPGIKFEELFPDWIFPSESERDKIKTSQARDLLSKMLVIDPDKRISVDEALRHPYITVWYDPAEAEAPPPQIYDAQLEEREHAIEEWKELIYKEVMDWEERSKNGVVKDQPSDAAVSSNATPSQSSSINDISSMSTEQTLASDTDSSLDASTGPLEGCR
# [18] = target: RAC-gamma serine/threonine-protein kinase (Homo sapiens) (UniProt Q9Y243); experiment: Residual activity at human PKBgamma at 10 uM in presence of 10 uM ATP relative to control; procedure, shortened: as §2
# Monocyte = experiment: Inhibition of MCP1-induced chemotaxis of mouse primary monocytes; assay type: functional, cell-based
# Procedure, shortened: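 Cells were starved and pretreated with inhibitor or DMSO, then chemotaxis was induced with MCP-1 (10^-9 M). Primary mouse monocytes: 10^7 5-day bone-marrow-derived monocytes in medium with 0.5% BSA and compound, placed in the upper chamber of a 5 µm transwell. MCP-1 plus compound in the lower chamber. After 3 h at 37 °C, 5% CO2, cells in the lower chamber were counted. IC50.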
# [19] = AUC in rat at 10 mg/kg, iv; assay type: ADME, organism-based; parameters: dose 10 mg/kg, route intravenous; conditions: plasma
# Procedure, shortened: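 Rats given a single 10 mg/kg dose, intravenously or orally. The compound was given as its potassium salt, prepared with KOH in THF/water, for the in vivo work.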
# [20] = target: Ca2+/calmodulin-dependent protein kinase II (CaM kinase II) (Rattus norvegicus) (UniProt P11275+P08413+P15791+P11730); experiment: Residual activity at rat CaMK2 at 10 uM in presence of 10 uM ATP relative to control; assay type: protein assay
# [21] = target: Mitogen-activated protein kinase 12 (Homo sapiens) (UniProt P53778); experiment: Residual activity at human SAPK3 at 10 uM in presence of 10 uM ATP relative to control; procedure, shortened: as §2
# Rattus norvegicus [22] = experiment: Volume of distribution in rat at 10 mg/kg, iv; assay type: ADME, organism-based; parameters: dose 10 mg/kg, route intravenous; conditions: in vivo
# Procedure, shortened: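 Given to rats as a single 10 mg/kg intravenous dose of the potassium salt, run alongside a matching oral arm. Pharmacokinetic parameters derived were CL, AUC, Cmax, t1/2 and Vd.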
# Rattus norvegicus [23] = species: Rattus norvegicus; experiment: Residual activity at rat AMPK at 10 uM in presence of 10 uM ATP relative to control; procedure, shortened: as §2
# RAW264.7 = experiment: Inhibition of C5a-mediated PKB/Akt phosphorylation in mouse Raw264 macrophage; assay type: functional, cell-based
# Procedure, shortened: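 Raw-264 murine macrophages starved 3 h in serum-free medium, pretreated 30 min with inhibitor or DMSO, then stimulated 5 min with 50 nM C5a. Phospho-Ser-473 Akt measured by ELISA. Concentration-response; IC50. Mean ± standard deviation of four independent experiments done in triplicate.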
# [24] = target: Cyclin-dependent kinase 2/cyclin E (Homo sapiens) (UniProt P24864+P24941+O96020); experiment: Residual activity at human CDK2/CyclinE at 10 uM in presence of 10 uM ATP relative to control; assay type: protein-complex assay; procedure, shortened: as §1
# [25] = target: Calcium/calmodulin-dependent protein kinase type IV (Homo sapiens) (UniProt Q16566); experiment: Residual activity at human CaMK4 at 10 uM in presence of 10 uM ATP relative to control; procedure, shortened: as §1
# [26] = target: Mitogen-activated protein kinase 8 (Homo sapiens) (UniProt P45983); experiment: Residual activity at human JNK1alpha1 at 10 uM in presence of 10 uM ATP relative to control; procedure, shortened: as §2
# Mitogen-activated protein kinase 8 (Homo sapiens), sequence (P45983 whole entry): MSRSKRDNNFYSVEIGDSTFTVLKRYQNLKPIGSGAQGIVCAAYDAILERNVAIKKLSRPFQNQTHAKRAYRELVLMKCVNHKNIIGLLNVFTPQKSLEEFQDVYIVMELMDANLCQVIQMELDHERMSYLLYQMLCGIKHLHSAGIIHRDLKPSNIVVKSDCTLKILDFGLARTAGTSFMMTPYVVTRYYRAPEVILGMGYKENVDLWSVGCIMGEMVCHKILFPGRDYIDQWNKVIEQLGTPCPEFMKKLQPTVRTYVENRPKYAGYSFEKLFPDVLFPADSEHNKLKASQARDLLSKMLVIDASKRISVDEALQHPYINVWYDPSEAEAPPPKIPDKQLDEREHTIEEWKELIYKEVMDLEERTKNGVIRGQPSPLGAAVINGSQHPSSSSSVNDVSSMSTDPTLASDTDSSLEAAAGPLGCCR
# [27] = target: Ribosomal protein S6 kinase alpha-2 (Homo sapiens) (UniProt Q15349); experiment: Residual activity at human Rsk2 at 10 uM in presence of 10 uM ATP relative to control; procedure, shortened: as §2
# Fibroblast growth factor receptor 3 (Homo sapiens), sequence (P22607 23-806 limits assumed): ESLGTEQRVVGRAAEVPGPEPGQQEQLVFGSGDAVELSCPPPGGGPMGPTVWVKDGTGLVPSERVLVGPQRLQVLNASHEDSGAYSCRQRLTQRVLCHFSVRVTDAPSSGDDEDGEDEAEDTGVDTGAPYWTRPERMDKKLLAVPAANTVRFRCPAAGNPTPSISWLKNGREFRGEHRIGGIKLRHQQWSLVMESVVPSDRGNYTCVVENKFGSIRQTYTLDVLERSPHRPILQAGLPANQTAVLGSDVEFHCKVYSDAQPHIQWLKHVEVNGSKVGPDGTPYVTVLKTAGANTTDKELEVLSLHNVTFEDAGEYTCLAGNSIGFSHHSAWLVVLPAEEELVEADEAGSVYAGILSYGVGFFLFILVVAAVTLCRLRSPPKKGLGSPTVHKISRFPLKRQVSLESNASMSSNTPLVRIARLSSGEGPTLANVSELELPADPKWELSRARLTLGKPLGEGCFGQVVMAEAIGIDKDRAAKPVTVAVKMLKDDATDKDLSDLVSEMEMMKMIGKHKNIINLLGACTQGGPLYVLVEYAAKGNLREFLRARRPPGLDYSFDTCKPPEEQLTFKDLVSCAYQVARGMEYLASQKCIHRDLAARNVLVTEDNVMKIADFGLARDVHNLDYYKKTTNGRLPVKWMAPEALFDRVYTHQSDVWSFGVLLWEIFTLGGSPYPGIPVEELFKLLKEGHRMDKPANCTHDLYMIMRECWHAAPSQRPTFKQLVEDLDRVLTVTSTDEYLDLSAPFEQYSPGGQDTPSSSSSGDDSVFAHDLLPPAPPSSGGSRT
structure (smiles),measurement,setting,value
O=C1NC(=O)/C(=C/c2ccc(-c3ccc(F)cc3O)o2)S1,Activity,[1],121%
same,Activity,[2],89%
same,Activity,[3],94%
same,Activity,[4],178%
same,Activity,[5],105%
same,Activity,[6],92%
same,Activity,[7],77%
same,Activity,[8],72%
same,Activity,[9],103%
same,Activity,[10],89%
same,Activity,[11],85%
same,Activity,[12],86%
same,Activity,[13],66%
same,Activity,[14],98%
same,Activity,[15],93%
same,Activity,[16],96%
same,Activity,[17],97%
same,Activity,[18],96%
same,IC50,Monocyte,52 µM
same,AUC,[19],4400 ng·h/mL
same,Activity,[20],97%
same,Activity,[21],93%
same,Vdss,Rattus norvegicus [22],25.3 L/kg
same,Activity,Rattus norvegicus [23],90%
same,IC50,RAW264.7,0.23 µM
same,Activity,[24],93%
same,Activity,[25],111%
same,Activity,[26],97%
same,Activity,[27],86%
